Assay results as given in PMC3182555 (Nature chemical biology, 2011).

Key:
β2-microglobulin (β2m) [1] = target: T1, β2-microglobulin (β2m) (Homo sapiens, UniProt P61769); assay: ESI-IMS-MS of non-covalent complexes; assay type: biochemical
In short: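 45 μM β2m at pH 2.5 with test compound (0–1125 μM), shaken at 600 rpm, 25 °C, 48 h, three or more replicates pooled. Spun at 16,300x g for 30 min. Supernatant run on SDS-PAGE, and bands quantified as percent soluble protein versus compound:β2m molar ratio. Binding: 38 μM β2m, 10 mM ammonium formate pH 2.5, 40 or 400 μM compound, 10% acetonitrile, ESI-IMS-MS at 70 V cone.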

β2-microglobulin (β2m) [2] = target: T1, β2-microglobulin (β2m); assay: ESI-IMS-MS of non-covalent complexes; assay type: binding

T1 sequence (P61769 21-119): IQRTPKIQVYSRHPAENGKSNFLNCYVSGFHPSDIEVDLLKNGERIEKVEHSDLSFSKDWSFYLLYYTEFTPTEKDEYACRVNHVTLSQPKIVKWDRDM

Row | Structure (SMILES) | IC50 (β2-microglobulin (β2m) [1]) [µM] | ESI-IMS-MS of non-covalent complexes (β2-microglobulin (β2m) [2])
1 | CO[C@H]1/C=C/O[C@@]2(C)Oc3c(C)c(O)c4c(O)c(cc(O)c4c3C2=O)NC(=O)/C(C)=C\C=C\[C@H](C)[C@H](O)[C@@H](C)[C@@H](O)[C@@H](C)[C@H](OC(C)=O)[C@@H]1C [rifamycin SV] | ~300 | –
2 | CO[C@H]1/C=C/O[C@@]2(C)Oc3c(C)c(O)c4c(O)c(c5c(nc6cc(C)ccn65)c4c3C2=O)NC(=O)/C(C)=C\C=C\[C@H](C)[C@H](O)[C@@H](C)[C@@H](O)[C@@H](C)[C@H](OC(C)=O)[C@@H]1C [rifaximin] | – | Instead, only the most compact conformer shows binding to this ligand (Figure 4c).
